The nature of assay [1]: Cytotoxicity against human SKBR3 cells after 96 hrs by MTT assay. The class given is cell-based. The note with it: SK-BR-3, 96 h. The method in brief: (§1)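 Adherent cells grown in MEM with 10% heat-inactivated FBS, 1 mM sodium pyruvate, 4 mM L-glutamine and nonessential amino acids at 37 °C, 5% CO2. Seeded at 4 × 10^3 cells/well and preincubated 24 h. Exposed 96 h to DMSO stocks serially diluted in medium (DMSO ≤0.5%). MTT added for 4 h, formazan dissolved in DMSO, read at 550 nm (ref 690 nm). IC50 interpolated from T/C curves; ≥3 independent experiments, six cultures per concentration.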
For orientation: Tetrazolium assays rely on reduction of a dye to a coloured formazan, in cell work by metabolically active cells.

The test system of another assay is 41M. Nature of the assay: Cytotoxicity against human 41M cells after 96 hrs by MTT assay. The class given is cell-based. Put shortly: as §1
In assay [2] the target is T1, Ribonucleoside-diphosphate reductase subunit M2 (Mus musculus) (UniProt P11157).
T1 sequence (whole entry): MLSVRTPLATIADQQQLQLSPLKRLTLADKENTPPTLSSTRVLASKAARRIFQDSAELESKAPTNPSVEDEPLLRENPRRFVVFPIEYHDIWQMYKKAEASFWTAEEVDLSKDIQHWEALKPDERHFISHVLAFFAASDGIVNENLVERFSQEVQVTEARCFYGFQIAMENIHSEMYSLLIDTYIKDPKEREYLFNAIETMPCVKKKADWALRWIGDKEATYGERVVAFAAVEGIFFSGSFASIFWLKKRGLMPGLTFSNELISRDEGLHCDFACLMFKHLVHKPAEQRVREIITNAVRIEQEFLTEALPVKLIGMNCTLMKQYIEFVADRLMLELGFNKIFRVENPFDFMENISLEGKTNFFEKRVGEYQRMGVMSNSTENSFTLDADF
In words: Effect on mouse ribonucleotide reductase R2 protein measured by tyrosyl radical concentration in anaerobic condition at 3 mM, 298 K after 1 min. The method in brief: (§2)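 Run in an anaerobic tent with argon-bubbled, vacuum-degassed buffer (50 mM Tris/HCl pH 7.6, 100 mM KCl) and solutions. Protein degassed and diluted to a final 30 µM R2 monomer with 30 µM compound (from 3 mM stocks), 1% DMSO and 1 mM DTT freshly prepared. Incubated at 298 K for 1, 15 and 1005 min total; tyrosyl radical measured by EPR at 77 K.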

In assay [3] the target is T1, Ribonucleoside-diphosphate reductase subunit M2 (Mus musculus). Nature of the assay: Effect on mouse ribonucleotide reductase R2 protein measured by tyrosyl radical concentration in aerobic condition at 30-33 µM, 298 K after 15 mins.
For assay [4] the target is unchanged. Nature of the assay: Effect on mouse ribonucleotide reductase R2 protein measured by tyrosyl radical concentration in aerobic condition at 3 mM, 298 K after 1005 mins. The method in brief:
(§3)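 Reconstituted purified mouse R2 diluted to 30 µM monomer in 50 mM Tris/HCl pH 7.6, 100 mM KCl. Compound added from 3 mM stock (DMSO, or water for nitrates) to a final 30–33 µM (1:1 with monomer), about 1% DMSO, plus 1 mM DTT, under air at 298 K. Samples frozen in liquid nitrogen after each incubation; tyrosyl radical quantified by X-band EPR at 40 K.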

Assay [5] has the same target. In words: Effect on mouse ribonucleotide reductase R2 protein measured by tyrosyl radical concentration in aerobic condition at 3 mM, 298 K after 1 min. The method in brief: as §3
For assay [6] the target is unchanged. Nature of the assay: Effect on mouse ribonucleotide reductase R2 protein measured by tyrosyl radical concentration in anaerobic condition at 3 mM, 298 K after 1005 mins. The method in brief: as §2
The target is the same in assay [7]. In words: Effect on mouse ribonucleotide reductase R2 protein measured by tyrosyl radical concentration in anaerobic condition at 3 mM, 298 K after 15 mins. Put shortly:
as §2

For `C/C(=N\NC(=S)N1CCCC1)c1ccccn1`, the IC50 (in general, the point on the concentration scale where inhibition reaches its midpoint) in assay [1] is 3.1 nM; in the assay with 41M, 0.36 nM.
Turning to `C/C(=N\NC(=S)N1CCCCC1)c1cnccn1`, the IC50 in assay [1] was 2.2 nM; with 41M it was 0.41 nM.
As to `C/C(=N\NC(=S)N(C)C)c1ccccn1`, the values for the IC50 (in assay [1]; in the assay on 41M) were 2.7 nM and 0.22 nM, respectively. Also, the Activity in assay [2] was 8.5 µM; in assay [3], 7 µM; in assay [4], 0.5 µM; in assay [5], 17.2 µM; in assay [6], 0 µM; in assay [7] it was 0 µM.
For `C/C(=N\NC(=S)N(C)C)c1cnccn1`, the values for the IC50 (in assay [1]; with 41M) were 1.4 nM and 0.073 nM, respectively.
For the compound `C/C(=N\NC(=S)N1CCCC1)c1cnccn1`, the IC50 in assay [1] amounted to 5 nM; in the assay with 41M, 1.1 nM.

These data come from ChEMBL document CHEMBL1142947, “Gallium(III) and iron(III) complexes of alpha-N-heterocyclic thiosemicarbazones: synthesis, characterization, cytotoxicity, and interaction with ribonucleotide reductase” (J Med Chem, 2007).
